Hits are enriched below; roughly 1.6% of the tested compounds scored in any of these assays.
FLuc inh counter: counter-screen for luciferase assay inhibitors: firefly luciferase inhibition; AID 1006; 200,000 compounds, 1.5% hits; ATPLite firefly luciferase biochemical luminescence, 10 min; inhibition, % at 10 µM; P08659;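 active = inhibition above about 50% when tested at 10 µM, limit read from the data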
Target sequence (P08659 whole entry, looked up): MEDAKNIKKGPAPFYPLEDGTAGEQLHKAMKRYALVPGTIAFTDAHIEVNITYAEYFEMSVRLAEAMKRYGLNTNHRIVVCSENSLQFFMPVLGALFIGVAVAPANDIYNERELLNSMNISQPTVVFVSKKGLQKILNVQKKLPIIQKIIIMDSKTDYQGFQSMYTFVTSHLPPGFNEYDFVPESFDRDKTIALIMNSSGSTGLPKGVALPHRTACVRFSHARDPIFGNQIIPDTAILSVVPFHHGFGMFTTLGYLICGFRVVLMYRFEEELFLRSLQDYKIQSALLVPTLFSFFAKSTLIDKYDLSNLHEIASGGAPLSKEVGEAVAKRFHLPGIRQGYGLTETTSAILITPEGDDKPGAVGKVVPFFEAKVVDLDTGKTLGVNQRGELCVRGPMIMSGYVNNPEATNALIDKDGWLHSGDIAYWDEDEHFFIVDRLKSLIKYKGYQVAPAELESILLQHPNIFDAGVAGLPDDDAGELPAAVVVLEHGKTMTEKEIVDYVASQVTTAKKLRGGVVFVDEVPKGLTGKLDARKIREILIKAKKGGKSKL
FLuc act counter: affects firefly luciferase, flagging false hits in luciferase stimulation screens; ATPlite luciferase biochemical, luminescence, 10 min; 0 = ATP-free wells, 1 = DMSO control; AID 1027; activation factor at 10 µM; 200,000 tested, under 10 active;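 active = luciferase activation factor, scaled between plate controls, of at least 2 with compound at 10 µM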
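Assay system: Luciferase/luciferin reagent mix; Medium: PBS as buffer for the ATP substrate; Dosing: test compounds dosed from 2 mM stocks in 100% DMSO; Times: 10 min, room temperature; Signal: luminescence from luciferase reaction; Read-out: luciferase activation; Controls: No-ATP low control, compound-free enzyme-plus-ATP high control.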
TRAIL sens C8: sensitizes caspase-8 expressing cells to TRAIL; NB7+C8 cells + TRAIL, ATPlite viability luminescence; inhibition (viability loss, TRAIL sensitization), % at 10 µM; 360,000 compounds, 1% hits;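 active = compounds causing at least 50% loss of cell viability in the single-dose screen, relative to plate controls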
PPC-1+TRAIL kill: compounds killing PPC-1 cancer cells with TRAIL present (potentiator screen, no TRAIL-free arm); PPC-1 cells + TRAIL, ATPLite viability luminescence; cell killing (% activity), % at 4 µM or 5 µM; 220,000 compounds, 0.41% hits; AID 1443;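 active = cell killing above 50% in the first pass at 4 µM, then a duplicate retest at 5 µM averaging 50% or more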;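 note: plate controls were cells with TRAIL plus DMSO for no effect and medium-only wells lacking cells for full effect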
Platelet DG rel: modulates dense granule release in human platelets; 300,000 compounds, 0.22% hits; inhibition, %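 (compounds screened at 7.5 µM in platelet-rich plasma)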; AID 1663; human platelet-rich plasma, SFLLRN dense granule ATP release, luminescence;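 active = mean replicate score, as percent of positive control, at or above 50; inconclusive = mean below 50 but at least one replicate at or above 50; inactive = mean and every replicate below 50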
Starred values were filed as active, the others as inactive; ? = inconclusive; . = no result shown.

SMILES | FLuc inh counter | FLuc act counter | TRAIL sens C8 | PPC-1+TRAIL kill | Platelet DG rel
C[C@@H]1CN([C@@H](C)CO)C(=O)c2cc(Br)cnc2O[C@@H]1CN(C)S(=O)(=O)c1ccc(F)cc1 | . | . | -13 | . | .
COc1cccc(C(=O)/C=C/Nc2cc(C)ccc2O)c1 | 62* | 0.4 | 55* | 16 | 13
Cc1ccc(Cn2cc(CN3CC(N4CCSCC4)CS3(=O)=O)nn2)cc1 (stereo not drawn) | . | . | -2 | . | .
COc1ccc(C(=O)N/N=C/c2ccc(SC)cc2)cc1 | 19 | 0.8 | 4 | 20 | -7
COc1ccc(/C=N/Nc2ccc(C(=O)O)cc2)c(OC)c1OC | . | . | -1 | . | 13
O=C(N/N=C/c1cccnc1)c1ccc2c(c1)OCO2 | . | . | 50* | . | 9
O=C(NCCCN1CCOCC1)c1ccccc1N1C(=O)[C@@H]2Cc3c([nH]c4ccccc34)C(c3ccccc3)N2C1=O (stereo partly drawn) | . | . | 3 | . | .
CCOc1ccc(N=Nc2c(=O)[nH]n3c(=O)cc(C)[nH]c23)cc1 | 64* | 0.4 | 37 | 30 | ?
O=c1[nH]c2ccccc2nc1/C=C/c1ccc(F)cc1 | 68* | 0.3 | 53* | 17 | 2
COC(=O)C[C@@H]1C=C[C@@H](NS(=O)(=O)c2ccc(OC)cc2)[C@@H](CO)O1 | . | . | -2 | . | .
N#Cc1c(NC(=O)c2ccco2)sc2c1CCC2 | . | . | -2 | . | 3
CSc1nc(NCCN(C)C)c2sc3nc(-c4ccco4)c4c(c3c2n1)CCC4 | . | . | 83* | . | .
Cc1ccccc1Nc1nn2c(=O)c3ccccc3nc2s1 | 39 | 0.6 | 50* | 41 | -14
COc1ccc(C)cc1NC(=O)CN(Cc1nnc(-c2ccc(Cl)cc2)o1)C1CCCC1 | -4 | 1 | 85* | 25 | 2
COCC(C)N=C1NN=C(c2cc(C)n(Cc3ccccc3Cl)c2C)CS1 (stereo not drawn) | 54* | 0.5 | 33 | 26 | 0
O=C1c2cccc(NCCNCCO)c2C(=O)c2cccc(NCCNCCO)c21 | . | . | 64* | . | .
Cn1c(=Nc2ccc(N3CCOCC3)cc2)ccc2ccccc21 | -5 | 1.1 | 3 | 20 | 7
N/C(=N\OC(=O)/C=C/c1ccccc1)c1ccccc1 | 85* | 0.1 | 43 | -2 | 12
O=C(Nc1nc2ccccc2[nH]1)C1CC1 | 4 | 1 | 24 | 6 | 1
CC(=C/c1ccccc1)/C=N/NC(=O)c1cccs1 | . | . | 58* | 6 | 5
COc1ccccc1NC(CC(=O)c1ccccc1)C(=O)OCC(=O)c1ccc(Br)cc1 (stereo not drawn) | -3 | 1 | 63* | 14 | 2
Cc1nc2ccc(NC(=O)CCS(=O)(=O)c3ccccc3)cc2s1 | 9 | 0.9 | -3 | 30 | -3
CNc1ccc2ncc(-c3ccccc3NC(C)=O)n2n1 | . | . | -6 | . | .
COc1ccc(NC(=O)/C(Cl)=C(/Cl)S(=O)Cc2ccccc2)cn1 (stereo not drawn) | -2 | 1 | 96* | 2 | 57*
CCCNC(=O)C1(C)CCCN(C(=O)Cc2cccc(OC)c2)C1 (stereo not drawn) | . | . | -3 | . | .
SMILES | FLuc inh counter | FLuc act counter | TRAIL sens C8 | PPC-1+TRAIL kill | Platelet DG rel
COc1cc(C2C(=O)c3ccccc3C2=O)ccc1O | . | . | -5 | . | 4
Cc1ccc2cc(/C=N/Nc3nc4ccccc4[nH]3)c(Cl)nc2c1 | 94* | 0.1 | 87* | 0 | 38
CNC[C@H](CC1CCCCC1)NC[C@H](Cc1ccccc1)NCCC12CC3CC(CC(C3)C1)C2 | . | . | 96* | . | 2
CC1(C)N=C(N)N=C(N)N1c1cccc(CN)c1 | . | . | -17 | -10 | -37
O=C(Nc1nc2ccccc2n1CCN1CCCCC1)C1CCCCC1 | -9 | 1.1 | 55* | 6 | 24
COc1ccc(NC(=O)/C(C#N)=C/c2ccc(Br)o2)cc1 | -1 | 1 | -8 | 6 | 6
CC(C)(C)Cc1c(-c2ccc(Cl)cc2)nc2c(Cl)cc(C(F)(F)F)cn12 | . | . | 8 | . | .
C=CCOn1c(C)c(C(C)=O)c2c3no[n+]([O-])c3ccc21 | -8 | 1.1 | 60* | 12 | -2
CC1CCc2c(sc(NC(=O)c3nc4ncccn4n3)c2C#N)C1 (stereo not drawn) | . | . | 2 | 8 | 1
CN(NC(=O)c1cccc(Cl)c1)c1nc(-c2ccccc2)nnc1C(F)(F)F | 0 | 1 | 53* | 7 | .
CCC(=O)Oc1ccc(-c2cnc3ccccc3n2)cc1 | 64* | 0.4 | 13 | 32 | 24
CSc1ncnc2c1ncn2CCCNc1ccc(C)c(C)c1 | . | . | -2 | . | .
CCOc1ccc(C(=O)Nc2nnn(CC)n2)cc1 | 60* | 0.4 | 37 | -4 | 6
Nc1ccccc1C#CC(=O)c1ccccc1 | . | . | 64* | . | 5
CSc1ccc(/C=N/Nc2nc(C)cc(=O)[nH]2)cc1 | 68* | 0.3 | 27 | 22 | 3
COc1ccc(C(=O)Nc2ccc(O)cc2C(=O)O)cc1 | 63* | 0.4 | 14 | 30 | 2
COCCNc1ncnc2c1ncn2[C@H]1CN(Cc2ccncc2)C[C@@H](CO)O1 | . | . | -9 | . | .
COc1ccc(NC(=O)C2(C)Cc3c(-c4cccc(C(N)=O)c4)ccnc3O2)cc1 (stereo not drawn) | . | . | 19 | . | .
CCCCNC(=O)C1(C)CCN1C(=O)c1cccc(OC(C)=O)c1C (stereo not drawn) | . | . | -2 | . | .
CCCCCCCCN1C(=O)[C@H](CC(=O)NCc2ccc(C)o2)C[C@@]2(C(=O)OCC)CCC=C12 | . | . | -1 | . | .
COc1cc(/C=C/C(=O)OCC(=O)c2ccc[nH]2)ccc1O | . | . | 8 | . | .
Cc1ccccc1N=Nc1c(C)[nH]n(-c2ccccc2)c1=O | -3 | 1 | . | 25 | .
COc1ccc(N=C(C)C2C(=O)c3ccccc3C2=O)cc1 | . | . | 74* | . | .
Cc1ccccc1C(=O)O/N=C(\N)c1ccccc1 | . | . | 92* | . | 60*
O=C(O)c1ccc(/C=N\Nc2ccccn2)cc1 | . | . | 1 | . | 53*
Nc1nc(-c2ccccc2)c(-c2ccc([N+](=O)[O-])cc2)s1 | -6 | 1.1 | 32 | 26 | 1
CCCCn1nnnc1C(c1ccccc1)N1CCN(c2ccc(C(F)(F)F)cc2[N+](=O)[O-])CC1 (stereo not drawn) | . | . | 4 | . | .
Cc1ccc(OCc2nc3ccccc3n2C(C)C(=O)Nc2c(C)cccc2C)cc1 (stereo not drawn) | . | . | 17 | . | .
CCN(CC)CCC(=O)N1C/C(=C/c2ccccc2)C(=O)/C(=C\c2ccccc2)C1 | . | . | 93* | . | .
CN(C)S(=O)(=O)c1ccc(N2CCN(S(=O)(=O)c3ccc(F)cc3)CC2)c(Cl)c1 | -10 | 1.1 | 53* | 28 | 9

Assay outcomes (PubChem)
